≈ marks a conversion by molar mass, not a printed value. Blank lines part the entries; values can stand above or below the compound they belong to.
Key:
[1] = test system: Plasma; assay: Drug level in clostridium difficile infected patient plasma assessed as OP-1118 metabolite level at 400 […], po every 12 hrs for 10 days by RP-HPLC/MS; assay type: ADME, organism-based; set-up: route oral; conditions: human, in vivo
Procedure, shortened: (§1)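 Plasma was sampled 0.5 h before and 2 h after dosing on the first and last days of the 10-day oral regimen. Samples were methanol-acetic acid precipitated with OP-1393 internal standard, C18 solid-phase extracted, and analysed by RP-HPLC (40°C column) with tandem quadrupole MS. Assay range was 5 to 1,000 ng/ml for parent and OP-1118.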

[2] = Drug level in clostridium difficile infected patient feces assessed as OP-1118 metabolite level at 100 […], po every 12 hrs for 10 days by RP-HPLC/MS; assay type: ADME, organism-based; set-up: route oral; conditions: human, in vivo
Procedure, shortened: (§2)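 The complete 24-h stool output was collected on day 10 (or the final dosing day if treatment stopped early) and frozen at −80°C. Stool was homogenized in acetonitrile-acetic acid, diluted with acetonitrile, spiked with OP-1393 internal standard, and analysed by RP-HPLC-MS/MS. The assay standard range for parent was 10 to 2,000 ng/ml. Results are reported as mean ± SD in μg/g.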

[3] = Drug level in clostridium difficile infected patient feces assessed as OP-1118 metabolite level at 400 […], po every 12 hrs for 10 days by RP-HPLC/MS; assay type: ADME, organism-based; set-up: route oral; conditions: human, in vivo; procedure, shortened: as §2
[4] = Drug level in clostridium difficile infected patient feces assessed as OP-1118 metabolite level at 200 […], po every 12 hrs for 10 days by RP-HPLC/MS; assay type: ADME, organism-based; set-up: route oral; conditions: human, in vivo; procedure, shortened: as §2
[5] = test system: Plasma; assay: Drug level in clostridium difficile infected patient plasma assessed as OP-1118 metabolite level at 200 […], po every 12 hrs for 10 days by RP-HPLC/MS; assay type: ADME, organism-based; set-up: route oral; conditions: human, in vivo; procedure, shortened: as §1
[6] = test system: Plasma; assay: Drug level in clostridium difficile infected patient plasma assessed as OP-1118 metabolite level at 100 […], po every 12 hrs for 10 days by RP-HPLC/MS; assay type: ADME, organism-based; set-up: route oral; conditions: human, in vivo; procedure, shortened: as §1
[7] = test system: Clostridioides difficile; assay: Antimicrobial activity against Clostridium difficile infected in patient assessed as complete relief of clostridium difficile associated diarrhea symptom in patient at 100 […], po every 12 hrs for 10 days; assay type: functional
[8] = test system: Clostridioides difficile; assay: Antimicrobial activity against Clostridium difficile infected in patient assessed as percentage of patient require no further treatment at 200 […], po every 12 hrs for 10 days; assay type: functional
Procedure, shortened: (§3)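 Phase 2 open-label randomized dose-ranging trial; adults with mild to moderate CDI (primary episode or first relapse, positive toxin by EIA or cytotoxicity assay), oral dosing for 10 days. Clinical failure was defined as the need for additional therapy during the treatment period. Failures underwent C. difficile culture and toxin testing.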

[9] = test system: Clostridioides difficile; assay: Antimicrobial activity against Clostridium difficile infected in patient assessed as resolution of diarrhea on day 10 at 200 […], po every 12 hrs for 10 days; assay type: functional
Procedure, shortened: (§4)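 Open-label randomized phase 2 trial in mild to moderate CDI patients, oral dosing over a 10-day regimen. Resolution of diarrhea was defined as the first day with one or two non-watery, non-loose stools in 24 h, sustained through treatment up to study day 10. Time to resolution was counted from the first dose.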

[10] = test system: Clostridioides difficile; assay: Antimicrobial activity against Clostridium difficile infected in patient assessed as percentage of patient require further treatment at 200 […], po every 12 hrs for 10 days; assay type: functional; procedure, shortened: as §3
[11] = test system: Clostridioides difficile; assay: Antimicrobial activity against Clostridium difficile infected in patient assessed as percentage of patient require further treatment at 400 […], po every 12 hrs for 10 days; assay type: functional; procedure, shortened: as §3
[12] = test system: Clostridioides difficile; assay: Antimicrobial activity against Clostridium difficile infected in patient assessed as percentage of patient require further treatment at 100 […], po every 12 hrs for 10 days; assay type: functional; procedure, shortened: as §3
[13] = Drug level in clostridium difficile infected patient plasma at 400 […], po every 12 hrs for 10 days by RP-HPLC/MS; assay type: ADME, organism-based; set-up: route oral; conditions: human, read-out: Activity; procedure, shortened: as §1
[14] = test system: Clostridioides difficile; assay: Antimicrobial activity against Clostridium difficile infected in patient assessed as clinical failure at 200 […], po every 12 hrs for 10 days; assay type: functional; procedure, shortened: as §3
[15] = Drug level in clostridium difficile infected patient feces at 200 […], po every 12 hrs for 10 days by RP-HPLC/MS; assay type: ADME, organism-based; set-up: route oral; conditions: human, faeces, read-out: Activity; procedure, shortened: as §2
[16] = test system: Clostridioides difficile; assay: Antimicrobial activity against Clostridium difficile infected in patient assessed as complete relief of clostridium difficile associated diarrhea symptom in patient at 400 […], po every 12 hrs for 10 days; assay type: functional
[17] = test system: Clostridioides difficile; assay: Antimicrobial activity against Clostridium difficile infected in patient assessed as recurrence of diarrhea within 6 weeks after treatment at 400 mg/kg, po every 12 hrs for 10 days; assay type: functional
[18] = test system: Clostridioides difficile; assay: Antimicrobial activity against Clostridium difficile infected in patient assessed as clinical failure at 100 […], po every 12 hrs for 10 days; assay type: functional; procedure, shortened: as §3
[19] = test system: Clostridioides difficile; assay: Antimicrobial activity against Clostridium difficile infected in patient assessed as resolution of diarrhea on day 10 at 100 […], po every 12 hrs for 10 days; assay type: functional; procedure, shortened: as §4
[20] = test system: Clostridioides difficile; assay: Antimicrobial activity against Clostridium difficile infected in patient assessed as resolving of diarrhea after 10 days at 100 […], po every 12 hrs for 10 days; assay type: functional; procedure, shortened: as §4
[21] = test system: Plasma; assay: Drug level in clostridium difficile infected patient plasma at 200 […], po every 12 hrs for 10 days by RP-HPLC/MS; assay type: ADME, organism-based; set-up: route oral; conditions: human, in vivo; procedure, shortened: as §1
[22] = test system: Clostridioides difficile; assay: Antimicrobial activity against Clostridium difficile infected in patient assessed as complete relief of clostridium difficile associated diarrhea symptom in patient at 200 […], po every 12 hrs for 10 days; assay type: functional
[23] = Drug level in clostridium difficile infected patient plasma at 100 […], po every 12 hrs for 10 days by RP-HPLC/MS; assay type: ADME, organism-based; set-up: route oral; conditions: human, read-out: Activity; procedure, shortened: as §1
[24] = test system: Clostridioides difficile; assay: Antimicrobial activity against Clostridium difficile; assay type: functional
[25] = test system: Clostridioides difficile; assay: Antimicrobial activity against Clostridium difficile infected in patient assessed as recurrence of diarrhea within 6 weeks after treatment at 200 mg/kg, po every 12 hrs for 10 days; assay type: functional
[26] = test system: Clostridioides difficile; assay: Antimicrobial activity against Clostridium difficile infected in patient assessed as resolving of diarrhea after 10 days at 200 […], po every 12 hrs for 10 days; assay type: functional; procedure, shortened: as §4
[27] = test system: Clostridioides difficile; assay: Antimicrobial activity against Clostridium difficile infected in patient assessed as incomplete relief of clostridium difficile associated diarrhea symptom in patient at 400 […], po every 12 hrs for 10 days; assay type: functional
[28] = test system: Clostridioides difficile; assay: Antimicrobial activity against Clostridium difficile infected in patient assessed as percentage of patient require no further treatment at 100 […], po every 12 hrs for 10 days; assay type: functional; procedure, shortened: as §3
[29] = test system: Clostridioides difficile; assay: Antimicrobial activity against Clostridium difficile infected in patient assessed as clinical failure at 400 […], po every 12 hrs for 10 days; assay type: functional; procedure, shortened: as §3
[30] = Drug level in clostridium difficile infected patient feces at 400 […], po every 12 hrs for 10 days by RP-HPLC/MS; assay type: ADME, organism-based; set-up: route oral; conditions: human, faeces, read-out: Activity; procedure, shortened: as §2
[31] = test system: Clostridioides difficile; assay: Antimicrobial activity against Clostridium difficile infected in patient assessed as incomplete relief of clostridium difficile associated diarrhea symptom in patient at 200 […], po every 12 hrs for 10 days; assay type: functional
[32] = test system: Clostridioides difficile; assay: Antimicrobial activity against Clostridium difficile infected in patient assessed as percentage of patient require no further treatment at 400 […], po every 12 hrs for 10 days; assay type: functional; procedure, shortened: as §3
[33] = Drug level in clostridium difficile infected patient feces at 100 […], po every 12 hrs for 10 days by RP-HPLC/MS; assay type: ADME, organism-based; set-up: route oral; conditions: human, faeces, read-out: Activity; procedure, shortened: as §2
[34] = test system: Clostridioides difficile; assay: Antimicrobial activity against Clostridium difficile infected in patient assessed as incomplete relief of clostridium difficile associated diarrhea symptom in patient at 100 […], po every 12 hrs for 10 days; assay type: functional
[35] = test system: Clostridioides difficile; assay: Antimicrobial activity against Clostridium difficile infected in patient assessed as recurrence of diarrhea within 6 weeks after treatment at 100 […], po every 12 hrs for 10 days; assay type: functional
[36] = test system: Clostridioides difficile; assay: Antimicrobial activity against Clostridium difficile infected in patient assessed as resolving of diarrhea after 10 days at 400 […], po every 12 hrs for 10 days; assay type: functional; procedure, shortened: as §4
[37] = test system: Clostridioides difficile; assay: Antimicrobial activity against Clostridium difficile infected in patient assessed as resolution of diarrhea on day 10 at 400 […], po every 12 hrs for 10 days; assay type: functional; procedure, shortened: as §4

- Activity [1]: 402.3 ng/mL
- Activity [2]: 393 µg/g
- Activity [3]: 760 µg/g
- Activity [4]: 430 µg/g
- Activity [5]: 154.3 ng/mL
- Activity [6]: 77.2 ng/mL
SMILES: CCc1c(Cl)c(O)c(Cl)c(O)c1C(=O)O[C@H]1[C@H](O)[C@H](OC)[C@H](OC/C2=C\C=C\C[C@H](O)/C(C)=C/[C@H](CC)[C@@H](O[C@@H]3OC(C)(C)[C@@H](O)[C@H](O)[C@@H]3O)/C(C)=C/C(C)=C/C[C@@H]([C@@H](C)O)OC2=O)O[C@@H]1C

SMILES: CCc1c(Cl)c(O)c(Cl)c(O)c1C(=O)O[C@H]1[C@H](O)[C@H](OC)[C@H](OC/C2=C\C=C\C[C@H](O)/C(C)=C/[C@H](CC)[C@@H](O[C@@H]3OC(C)(C)[C@@H](OC(=O)C(C)C)[C@H](O)[C@@H]3O)/C(C)=C/C(C)=C/C[C@@H]([C@@H](C)O)OC2=O)O[C@@H]1C [FIDAXOMICIN]
- Activity [7]: 37.5%
- Activity [8]: 18.8%
- Activity [9]: 80%
- Activity [10]: 12.5%
- Activity [11]: 0%
- Activity [12]: 12.5%
- concentration at 10 days [13]: 84.9 ng/mL
- Activity [14]: 13%
- concentration at 10 days [15]: 442000 ng/g
- Activity [16]: 86.7%
- Activity [17]: 6.3%
- Activity [18]: 14%
- Activity [19]: 71%
- Activity [20]: 14%
- Activity [21]: 9.37e-05 mg/mL
- Activity [22]: 50%
- concentration at 10 days [23]: 12.3 ng/mL
- MIC90 [24]: 0.125 µg/mL (≈ 0.118 µM)
- Activity [25]: 0%
- Activity [26]: 7%
- Activity [27]: 13.3%
- Activity [28]: 31.3%
- Activity [29]: 0%
- concentration at 10 days [30]: 1.43e+06 ng/g
- Activity [31]: 37.5%
- Activity [32]: 13.3%
- concentration at 10 days [33]: 256000 ng/g
- Activity [34]: 56.3%
- Activity [35]: 8.3%
- Activity [36]: 6%
- Activity [37]: 94%

SMILES: Cc1ncc([N+](=O)[O-])n1CCO [METRONIDAZOLE]
- MIC90 [24]: 0.5 µg/mL (≈ 2.92 µM)

SMILES: CN[C@H](CC(C)C)C(=O)N[C@H]1C(=O)N[C@@H](CC(N)=O)C(=O)N[C@H]2C(=O)N[C@H]3C(=O)N[C@H](C(=O)N[C@H](C(=O)O)c4cc(O)cc(O)c4-c4cc3ccc4O)[C@H](O)c3ccc(c(Cl)c3)Oc3cc2cc(c3O[C@@H]2O[C@H](CO)[C@@H](O)[C@H](O)[C@H]2O[C@H]2C[C@](C)(N)[C@H](O)[C@H](C)O2)Oc2ccc(cc2Cl)[C@H]1O [VANCOMYCIN]
- MIC90 [24]: 2 µg/mL (≈ 1.38 µM)
